Measured values from ChEMBL document CHEMBL1932946, “Design, synthesis and anticonvulsant evaluation of novel N-(4-substituted phenyl)-2-[4-(substituted) benzylidene]-hydrazinecarbothio amides” (Eur J Med Chem, 2012).
Active and inactive are the calls of the source.

What was measured:
[1] = Neuroprotective activity in hippocampal slice assessed as protection against NMDA-induced cell death using propidium iodide staining; format: functional, tissue-based; settings: Hippocampus
Outline: (§1)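 Qualitative primary screen on organotypic hippocampal slice cultures. Cell death induced by NMDA or kainic acid, with or without test compound. Propidium iodide present in all wells; PI fluorescence intensity taken as proportional to cell death.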

[2] = test system: Mus musculus; assay: Neurotoxicity in albino CF-1 mouse assessed as minimum motor impairment at 300 mg/kg, ip after 0.5 hrs by rotarod test; format: toxicity, organism-based; parameters: dose 300 mg/kg, route intraperitoneal; settings: in vivo
Outline: (§2)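 Minimal motor impairment assessed in male CF-1 albino mice (18–25 g) at 0.5 and 4 h after i.p. doses of 30, 100 and 300 mg/kg, given in 0.5% methyl cellulose. Minimum dose toxic in half or more of mice recorded.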

[3] = test system: Mus musculus; assay: Neurotoxicity in albino CF-1 mouse assessed as minimum motor impairment at 300 mg/kg, ip after 4 hrs by rotarod test; format: toxicity, organism-based; parameters: dose 300 mg/kg, route intraperitoneal; settings: in vivo; outline: as §2
[4] = test system: Mus musculus; assay: Anticonvulsant activity in albino CF-1 mouse assessed as protection against 6 Hz psychomotor seizure at 100 mg/kg, ip after 4 hrs by minimal clonic seizure test; format: functional, organism-based; parameters: dose 100 mg/kg
Outline: (§3)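 Male CF-1 albino mice (18–25 g) given compound i.p., suspended in 0.5% methyl cellulose, 100 mg/kg in screen. Four mice per time point challenged at 0.25, 0.5, 1.0, 2.0 and 4.0 h via corneal electrodes (32 mA, 3 s, 6 Hz). Protection = absence of psychomotor seizure (minimal clonic phase, automatistic behaviours). Scored as animals protected/tested.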

[5] = Neurotoxicity in ip dosed albino CF-1 mouse assessed as minimum motor impairment after 0.5 hrs by rotarod test; format: toxicity, organism-based; settings: in vivo
[6] = test system: Mus musculus; assay: Anticonvulsant activity in albino CF-1 mouse assessed as protection against 6 Hz psychomotor seizure at 100 mg/kg, ip after 2 hrs by minimal clonic seizure test; format: functional; outline: as §3
[7] = Neuroprotective activity in hippocampal slice assessed as protection against kainic acid-induced cell death using propidium iodide staining; format: functional, tissue-based; settings: Hippocampus; outline: as §1
[8] = test system: Mus musculus; assay: Anticonvulsant activity in albino CF-1 mouse assessed as protection against 6 Hz psychomotor seizure at 100 mg/kg, ip after 1 hr by minimal clonic seizure test; format: functional; outline: as §3
[9] = Octanol-phosphate buffer partition coefficient, log P of the compound at 5 mg after 24 hrs by UV spectroscopic analysis; format: physicochemical
Outline: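 5 mg compound added to 10 mL octanol plus 10 mL phosphate buffer in a stoppered tube. Mixture shaken mechanically 24 h at room temperature, then left 6 h in a separating funnel to equilibrate.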

[10] = test system: Mus musculus; assay: Anticonvulsant activity in ip dosed albino CF-1 mouse assessed as protection against 6 Hz psychomotor seizure after 0.5 hrs by minimal clonic seizure test; format: functional; settings: albino CF-1, ip; outline: as §3
[11] = species on record: Mus musculus; assay: Protective index, ratio of TD50 for albino CF-1 mouse to ED50 for albino CF-1 mouse by 6 Hz psychomotor seizure test; format: functional
[12] = test system: Mus musculus; assay: Anticonvulsant activity in albino CF-1 mouse assessed as protection against 6 Hz psychomotor seizure at 100 mg/kg, ip after 0.5 hrs by minimal clonic seizure test; format: functional; outline: as §3
[13] = test system: Mus musculus; assay: Anticonvulsant activity in albino CF-1 mouse assessed as protection against 6 Hz psychomotor seizure at 100 mg/kg, ip after 0.25 hrs by minimal clonic seizure test; format: functional; outline: as §3
[14] = test system: Mus musculus; assay: Anticonvulsant activity in albino CF-1 mouse assessed as protection against subcutaneous metrazol-induced seizure at 300 mg/kg, ip after 4 hrs; format: functional, organism-based; parameters: dose 300 mg/kg
Outline: (§4)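 Mice (male CF-1 albino, 18–25 g) pretreated i.p. with 30, 100 or 300 mg/kg in 0.5% methyl cellulose. Metrazol, at a dose convulsing 97% of animals, injected subcutaneously into the loose skin fold at the midline of the neck. Animals isolated and watched for 30 min for absence of seizure. Minimum dose active in half or more of mice recorded.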

[15] = test system: Mus musculus; assay: Anticonvulsant activity in ip dosed albino CF-1 mouse assessed as protection against maximal electroshock-induced seizures after 4 hrs; format: functional; settings: albino CF-1, ip, read-out: MED
Outline: (§5)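 Male CF-1 albino mice (18–25 g) dosed i.p. at 30, 100 and 300 mg/kg as suspension in 0.5% methyl cellulose. 60 Hz alternating current, 50 mA, delivered 0.2 s via corneal electrodes primed with 0.5% tetracaine HCl electrolyte. Protection = abolition of hind limb tonic extensor component. Value reported is the minimum dose active in half or more of mice.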

[16] = test system: Mus musculus; assay: Anticonvulsant activity in ip dosed albino CF-1 mouse assessed as protection against maximal electroshock-induced seizures after 2 hrs; format: functional; settings: albino CF-1, ip, read-out: MED
Outline: (§6)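 Male CF-1 mice (18–25 g) received compound suspended in 0.5% methyl cellulose, i.p. at 30, 100 or 300 mg/kg. A 60 Hz alternating current (50 mA, 0.2 s) was delivered through corneal electrodes primed with 0.5% tetracaine HCl. Protection was defined as abolition of the hind limb tonic extensor component. The value reported is the minimum dose active in half or more of mice.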

[17] = test system: Mus musculus; assay: Anticonvulsant activity in albino CF-1 mouse assessed as protection against subcutaneous metrazol-induced seizure at 300 mg/kg, ip after 0.5 hrs; format: functional, organism-based; parameters: dose 300 mg/kg; outline: as §4
[18] = test system: Mus musculus; assay: Anticonvulsant activity in ip dosed albino CF-1 mouse assessed as protection against maximal electroshock-induced seizures after 0.5 hrs; format: functional; settings: albino CF-1, ip, read-out: MED; outline: as §6
[19] = test system: Mus musculus; assay: Anticonvulsant activity in albino CF-1 mouse assessed as protection against maximal electroshock-induced seizures at 300 mg/kg, ip after 0.5 hrs; format: functional, organism-based; parameters: dose 300 mg/kg; outline: as §5
[20] = test system: Mus musculus; assay: Anticonvulsant activity in ip dosed albino CF-1 mouse assessed as protection against subcutaneous metrazol-induced seizures after 0.5 hrs; format: functional; settings: albino CF-1, 0.5 h, read-out: MED
Outline: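 Male CF-1 mice (18–25 g) were given compound i.p. at 30, 100 or 300 mg/kg, suspended in 0.5% methyl cellulose. Metrazol was injected subcutaneously into a loose skin fold at the neck midline, at the dose that induces convulsions in 97% of animals. Mice were isolated and watched for 30 min for absence of seizure. The value reported is the minimum dose active in half or more of mice.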

[21] = test system: Mus musculus; assay: Anticonvulsant activity in albino CF-1 mouse assessed as protection against maximal electroshock-induced seizures at 300 mg/kg, ip after 4 hrs; format: functional, organism-based; parameters: dose 300 mg/kg; outline: as §5
[22] = test system: Mus musculus; assay: Anticonvulsant activity in albino CF-1 mouse assessed as protection against maximal electroshock-induced seizures at 300 mg/kg, ip after 2 hrs; format: functional, organism-based; parameters: dose 300 mg/kg; outline: as §5

Row | SMILES | Activity [2] | Activity [3] | Activity [4] | Activity [6] | Activity [8] | logP at 24 h [9] | Activity [12] | Activity [13] | also measured
1 | Fc1ccc(NC(=S)N/N=C/c2ccc(Oc3ccc(Cl)cc3)cc2)cc1 | Non-toxic | Non-toxic | Active | Active | Active | 5.78 | – | – | Activity [1]: inactive; TD50 at 0.5 h [5]: > 500 mg/kg; Activity [7]: inactive; ED50 [10]: > 200 mg/kg; Ratio TD50/ED50 [11]: >2.5; Activity ([12]; route intraperitoneal): 100%; Activity ([13]; route intraperitoneal): 75%
2 | Cc1cc(Oc2ccc(/C=N/NC(=S)Nc3ccc(F)cc3)cc2)ccc1Cl | Non-toxic | Non-toxic | inactive | inactive | Active | 6.07 | Active | inactive | –
3 | Fc1ccc(NC(=S)N/N=C/c2ccc(Oc3ccccc3)cc2)cc1 | Non-toxic | Non-toxic | inactive | inactive | inactive | 5.09 | Active | Active | –
4 | S=C(N/N=C/c1ccc(Oc2ccccc2)cc1)Nc1ccc(Br)cc1 | Non-toxic | Non-toxic | inactive | inactive | inactive | 6.38 | Active | inactive | Activity [1]: inactive; Activity [7]: inactive
5 | Cc1ccc(Oc2ccc(/C=N/NC(=S)Nc3ccc(Br)cc3)cc2)cc1 | Non-toxic | Non-toxic | inactive | inactive | Active | 6.17 | Active | inactive | –
6 | O=C1NC(=O)C(c2ccccc2)(c2ccccc2)N1 [PHENYTOIN] | – | – | – | – | – | – | – | – | Activity [14]: inactive; minimal effective dose [15]: 30 mg/kg; minimal effective dose [16]: 30 mg/kg; Activity [17]: inactive; minimal effective dose [18]: 30 mg/kg
7 | Fc1ccc(Oc2ccc(/C=N/NC(=S)Nc3ccc(Br)cc3)cc2)cc1 | Non-toxic | Non-toxic | inactive | Active | Active | 5.82 | Active | inactive | –
8 | CCCC(CCC)C(=O)[O-].[Na+] [VALPROATE SODIUM] | Non-toxic | Non-toxic | – | – | – | – | – | – | Activity [19]: inactive; minimal effective dose [20]: 300 mg/kg; Activity [21]: inactive; Activity [14]: inactive; Activity [22]: inactive
9 | S=C(N/N=C/c1ccc(Oc2ccc(Br)cc2)cc1)Nc1ccc(Br)cc1 | Non-toxic | Non-toxic | inactive | inactive | inactive | 6.53 | – | inactive | Activity [19]: inactive; Activity [14]: inactive; Activity [22]: inactive; minimal effective dose [15]: 300 mg/kg; Activity ([12]; route intraperitoneal): 75%; Activity [17]: inactive
10 | Fc1ccc(NC(=S)N/N=C/c2ccc(Oc3ccc(Br)cc3)cc2)cc1 | Non-toxic | Non-toxic | inactive | inactive | inactive | 5.88 | Active | inactive | –
11 | Cc1cc(Oc2ccc(/C=N/NC(=S)Nc3ccc(Cl)cc3)cc2)ccc1Cl | Non-toxic | Non-toxic | inactive | – | – | 6.59 | Active | inactive | Activity ([6]; route intraperitoneal): 50%; Activity ([8]; route intraperitoneal): 50%
